Assay results: publication PMC12065821 (Scientific Reports, 2025)
Where a SMILES comes first, the peptide text is derived from it. Bridges are numbered along the chain shown (N, C = ends). [ ]: non-standard residue; d: D form. The star is where a group is joined. Heptanoyl(6-Me) = CC(C)CCCCC(=O)*; Dab = NCC[C@H](N)C(=O)O

Legend:
[1] = cited from earlier work
[2] = cited from earlier work; remark: listed apart in the source
[3] = Kidney PK of CMS/CMS-E2 and formed colistin/colistin B; type: in vivo, rats; details: for Kp: kidney (cortex) / plasma, colistin/colistin B; for Tmax formed colistin/colistin B in kidneys / Cmax formed colistin/colistin B in kidneys: rat kidney cortex, LC-MS/MS; for Tmax formed colistin/colistin B in kidneys: NCA; for Cmax formed colistin/colistin B in kidneys: mean ± SD
How it was run: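 Male Sprague-Dawley rats (300 ± 15 g) got one i.p. dose in saline. At each sampling time rats were anaesthetised with tiletamine-zolazepam (40 mg/kg) and killed, and the left kidney was frozen at −70 °C. Kidney cortex was homogenised in saline (1:10 m/v, 1% BSA). Samples went through WCX solid-phase extraction with polymyxin B1 internal standard, then LC-MS/MS. Prodrug was calculated as total (after […] sulfuric acid hydrolysis) minus free colistin/colistin B. Parameters came from non-compartmental analysis.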

[4] = PK-TD model, PK component; type: in vivo; details: rats, single i.p. CMS-E2 40 mg/kg CBA, one-compartment PK-TD model, mean ± SD
How it was run: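 Plasma prodrug and formed colistin/colistin B concentrations after i.p. dosing were fitted by a compartmental model. The final model used one compartment each for prodrug and formed drug, a conversion rate constant, and linear first-order total clearance from both. Fit was judged by R², AIC, BIC and visual inspection. Estimates are mean ± SD.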

[5] = Plasma PK of CMS/CMS-E2 and formed colistin/colistin B; type: in vivo, rats; details: rat plasma, LC-MS/MS, NCA, mean ± SD
How it was run: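 Male Sprague-Dawley rats were dosed once i.p. in saline, and serial jugular-vein blood was taken before and after dosing. Blood was heparinised (1%), spun at 4,982 × g for 10 min at 4 °C, and plasma stored at −70 °C. Plasma (40 µL) went through WCX solid-phase extraction with polymyxin B1 internal standard, then LC-MS/MS. Prodrug was total (acid-hydrolysed) minus free analyte. […] Values are mean ± SD, compared by Wilcoxon rank sum.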

[6] = tested on: rats; experiment: Regression of kidney colistin/colistin B concentrations against CR, BUN, SQS; type: in vivo; details: 95% CI
[7] = single i.p. CMS or CMS-E2 20 mg/kg CBA
[8] = single i.p. CMS-E2 40 mg/kg CBA

Structure (SMILES): CC(C)CCCCC(=O)N[C@@H](CCN)C(=O)N[C@H](C(=O)N[C@@H](CCN)C(=O)N[C@H]1CCNC(=O)[C@H]([C@@H](C)O)NC(=O)[C@H](CCN)NC(=O)[C@H](CCN)NC(=O)[C@H](CC(C)C)NC(=O)[C@@H](CC(C)C)NC(=O)[C@H](CCN)NC1=O)[C@@H](C)O [colistin B] ({Heptanoyl(6-Me)}-[Dab]T[Dab][Dab][Dab][dL]L[Dab][Dab]T; lactam 4-C)
- clearance after the colistin sulfate [1]: 5.2 ± 0.4 mL/min/kg
- clearance relative to colistin [1]: almost half
- clearance when administered as a single component [1]: 3.05 ± 0.62 mL/min/kg
- plasma protein binding [2]: 41.7 ± 12.4%
- Kp ([3]; male, Sprague-Dawley, rat, ip, 20 mg/kg CBA, Kidney/plasma ratio of AUC0-inf, rats, single i.p. CMS or CMS-E2 20 mg/kg CBA): 19.7
- Kp ([3]; male, Sprague-Dawley, rat, ip, 40 mg/kg CBA, Kidney/plasma ratio of AUC0-inf, rats, single i.p. CMS-E2 40 mg/kg CBA): 39.6
- Kp ([3]; male, Sprague-Dawley, rat, ip, 40 mg/kg CBA, Kidney/plasma ratio of Cmax, rats, single i.p. CMS-E2 40 mg/kg CBA): 20.1
- tissue level at time at 8 h ([3]; male, Sprague-Dawley, rat, kidney cortex, ip, 20 mg/kg CBA, SD): 4860 ± 2360 ng/g
- tissue level at time at 24 h ([3]; male, Sprague-Dawley, rat, kidney cortex, ip, 40 mg/kg CBA, SD): 11500 ± 1740 ng/g
- Tmax formed colistin/colistin B in kidneys [3, 7]: 4 h
- Cmax formed colistin/colistin B in kidneys ([3]; single i.p. CMS or CMS-E2 20 mg/kg CBA, SD): 17.6 ± 6.79 µg/g
- Tmax formed colistin/colistin B in kidneys [3, 8]: 10 h
- Cmax formed colistin/colistin B in kidneys ([3]; single i.p. CMS-E2 40 mg/kg CBA, SD): 148 ± 32.8 µg/g
- Kidney/plasma ratio of Cmax, colistin/colistin B ([3]; rats, single i.p. CMS or CMS-E2 20 mg/kg CBA): 15.4
- CLcolistin/colistin B (total body clearance) [4]: 1.89 ± 0.809 mL/min/kg
- AUC0-inf formed colistin/colistin B in plasma [5, 7]: 4140 ± 1260 ng·h/mL
- Cmax formed colistin/colistin B in plasma [5, 7]: 1140 ± 217 ng/mL
- Tmax formed colistin/colistin B in plasma [5, 7]: 1.67 ± 0.471 h
- t1/2 formed colistin/colistin B in plasma [5, 7]: 1.22 ± 0.313 h
- AUC0-inf formed colistin/colistin B in plasma [5, 8]: 35500 ± 23900 ng·h/mL
- Cmax formed colistin/colistin B in plasma [5, 8]: 7080 ± 2770 ng/mL
- Tmax formed colistin/colistin B in plasma [5, 8]: 4.71 ± 0.881 h
- t1/2 formed colistin/colistin B in plasma [5, 8]: 2.13 ± 0.827 h
- regression coefficient between kidney concentration and SQS ([6]; ordered logistic regression): 0.03
- regression coefficient between kidney concentration and contemporaneous BUN ([6]; simple linear regression): 0.08
- regression coefficient between kidney concentration and contemporaneous CR ([6]; simple linear regression): 1.58
